Ecoli rRNA inh: inhibitors of bacterial rRNA selective over humanized ribosomes. E. coli WT GFP vs humanized-ribosome RFP mutants, fluorescence, 24 h; active compounds read low; DMSO median 0, no signal -100. actives 1.6% (n = 350,000). AID 720706. GFP signal change (wild-type ribosome), % (test concentration not listed);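 active = significant combined selectivity score with lowered wild-type GFP, culture density cut under 30%, mutant RFP and density less affected; inactive = any of these conditions unmet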
SIRT5 block: inhibitors of human sirtuin-5 desuccinylase | AID 652115 | Purified SirT5, succinyl-peptide AMC, trypsin-coupled fluorescence | actives 1.1% (n = 330,000) | Q9NXA8 | inhibition, % at 15 µM; in the data active = inhibition above about 15%
E-selectin induc: induces E-selectin expression in human endothelial cells; HUVEC E-selectin immunofluorescence imaging; normalized: neutral wells 0, TNF-alpha wells 100; activation, % at 7.58 µM; P16581; actives 0.37% (n = 260,000); AID 686992;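 active = mean E-selectin-positive cell signal at least 10% of the positive control, reached in at least 60% of replicates, without over 20% cell loss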
Target sequence (P16581 whole entry, looked up): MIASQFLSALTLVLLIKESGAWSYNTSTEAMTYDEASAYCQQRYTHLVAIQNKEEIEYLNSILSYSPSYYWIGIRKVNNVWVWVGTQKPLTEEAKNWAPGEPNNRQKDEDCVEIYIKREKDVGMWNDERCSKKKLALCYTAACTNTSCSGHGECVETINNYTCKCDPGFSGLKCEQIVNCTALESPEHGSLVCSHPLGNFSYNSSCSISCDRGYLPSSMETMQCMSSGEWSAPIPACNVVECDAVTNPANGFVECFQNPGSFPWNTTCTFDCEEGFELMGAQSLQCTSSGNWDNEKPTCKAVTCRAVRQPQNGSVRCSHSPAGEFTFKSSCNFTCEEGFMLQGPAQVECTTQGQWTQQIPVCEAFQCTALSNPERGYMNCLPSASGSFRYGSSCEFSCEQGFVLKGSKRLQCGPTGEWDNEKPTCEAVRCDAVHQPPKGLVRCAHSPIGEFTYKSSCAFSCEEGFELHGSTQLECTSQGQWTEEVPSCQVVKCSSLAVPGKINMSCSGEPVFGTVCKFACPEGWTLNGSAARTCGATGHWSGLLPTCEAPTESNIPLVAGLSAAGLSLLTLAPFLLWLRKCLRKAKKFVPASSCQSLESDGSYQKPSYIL
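Test system: HUVEC; input: 3,000 HUVEC/well; measured by: immunofluorescence imaging; read-out: % PE-positive cells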
FN deposit inh: fibronectin deposition inhibition; actives 0.086% (n = 350,000); inhibition, % at 12.6 µM; AH1F fibroblasts, Alexa488-fibronectin deposition fluorescence, overnight; AID 743247;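 active = mean inhibition across replicates of 30% or more, regardless of how many single replicates reach that level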;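 also: positive control wells lacked labelled fibronectin entirely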
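Assay system: AH1F fibroblast monolayer, labelled fibronectin deposition. Amount: 10000 cells per well. Also added: labelled fibronectin 24 nM. Compound: single-point pinned compound. Incubation: cell attachment 1 h, compound and FN exposure overnight. Detection: fluorescence after three HBSS washes, excitation 485 nm, emission 525 nm. Read-out: inhibition of fibronectin deposition signal.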
FGF22 binding: shifts melting point of recombinant human FGF22; Q9HCT0; recombinant FGF22 thermal shift, SYPRO orange fluorescence; percent of sucrose octasulfate shift, DMSO zero; activity (Tm shift, normalised), % at 9.99 µM; actives 1.5% (n = 340,000);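 active = mean Tm shift, scaled 0 neutral to 100 positive control, at about 1.3% or above, every replicate too, limit read from the data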
Statin myotox sup: suppressors of simvastatin-induced myotoxicity in C2C12 myotubes. ATP luminescence, 48 h; scaled: DMSO 0, geranylgeraniol control 100. rescue of ATP level, % at 7.49 µM. actives 0.78% (n = 330,000). AID 602340;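 active = mean ATP rescue above about 67%, or every replicate alone reaching that limit, limit read from the data, passing the limit was not always enough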;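 also: myotubes were challenged with 10 µM simvastatin during compound exposure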
* = called active by the depositor; / = no result shown. Compounds with a hit are over-represented: about 4% of the library has one in this group of screens.

SMILES	Ecoli rRNA inh	SIRT5 block	E-selectin induc	FN deposit inh	FGF22 binding	Statin myotox sup
CN(C)c1ncc(S(=O)(=O)c2ccccc2)c(N)n1	14	0	0	-1	44*	-5
CN(C)C(=O)[C@H]1[C@H](CO)[C@H]2Cn3c(ccc(-c4cccc(F)c4)c3=O)[C@H]2N1C(=O)c1ccccn1	3	-4	1	/	0	6
COc1ccc(CNc2nc3c(c(=O)n(Cc4ccc(Br)cc4)c(=O)n3C)n2C)cc1	/	/	/	-19	/	98*
CCOC(=O)C1CCN(C(=O)CN(C)S(=O)(=O)c2cc(C)ccc2OC)CC1	/	/	/	/	/	-49
COC(=O)c1sc2nc(SCC(=O)N(C)c3ccccc3)n(N)c(=O)c2c1C	-3	-2	154*	2	0	-2
COc1ccccc1-c1cnc2c(c1)C(=O)N([C@@H](C)CO)C[C@@H](C)[C@H](CN(C)CC1CCOCC1)O2	6	-2	0	/	0	-1
C[C@@H]1CN([C@@H](C)CO)C(=O)c2cccc(NS(=O)(=O)c3ccc(F)cc3)c2O[C@H]1CN(C)C(=O)Nc1ccccc1	/	22*	/	/	0	14
C[C@@H]1CN([C@@H](C)CO)S(=O)(=O)c2ccc(-c3cccc(F)c3)cc2O[C@H]1CN(C)C(=O)Nc1cc(F)ccc1F	0	5	0	/	0	-104
COc1ccc(S(=O)(=O)Nc2ccc3c(c2)C(=O)N([C@@H](C)CO)C[C@H](C)[C@H](CN(C)Cc2ccncc2)O3)cc1	-3	-4	0	-5	0	-7
Cc1ccccc1N1CC(C(=O)O)CC1=O (centres undefined)	11	29*	1	2	0	-1
COc1ccc(NC(=O)Nc2ccc3c(c2)C(=O)N([C@@H](C)CO)C[C@@H](C)[C@@H](CN(C)Cc2ccc(-c4ccccc4)cc2)O3)cc1	-4	17*	-2	/	0	-88
C[C@@H]1CN([C@H](C)CO)C(=O)c2cc(NS(=O)(=O)c3cccs3)ccc2O[C@@H]1CN(C)Cc1ccc2c(c1)OCO2	1	-6	0	0	0	31
COc1cccc(CNC(=O)C[C@@H]2CC[C@@H](NC(=O)C3CCOCC3)[C@H](CO)O2)c1	2	-2	0	-4	0	4
O=C(C[C@@H]1CC[C@@H](NC(=O)Nc2cccc(F)c2)[C@H](CO)O1)NCC1CC1	2	22*	0	-11	0	4
Cn1c(N)c(C(=O)COC(=O)CCc2ccccc2)c(=O)n(C)c1=O	-14	-6	107*	0	0	-3
CCOc1cc(/C=N/n2cnnc2)ccc1O	10	-6	/	/	0	5
C[C@@H]1CN([C@H](C)CO)C(=O)c2cc(NC(=O)CCCN(C)C)ccc2O[C@@H](C)CCCCO[C@@H]1CN(C)S(C)(=O)=O	1	-5	0	/	0	-4
COc1ccc(C(=O)Nc2ccc(NC(=O)c3cccs3)c(OC)c2)cc1Cl	5	0	5	1	0	13
CC[C@H](C)[C@H](NC(N)=O)C(=O)NCCc1ccc(Cl)cc1	4	-2	/	-6	44*	1
O=C(NNC(=O)c1cc(-c2cccnc2)nc2ccccc12)Nc1ccc(Cl)cc1	-29*	-7	5	13	0	-38
CCOc1cc(CNCCCN2CCOCC2)ccc1OCC(=O)NC(C)(C)C	19	2	/	-2	42	-6
COCC#Cc1ccc2c(c1)O[C@@H](CN(C)C(=O)Nc1ccc(OC)cc1)[C@H](C)CN([C@@H](C)CO)S2(=O)=O	-10	4	0	3	0	15
COc1ccc(NC(=O)CSc2nnc(-c3ccccc3Cl)n2Cc2ccco2)c(OC)c1	/	/	/	/	/	115*
COc1ccc(NC(=O)N(C)C[C@@H]2Oc3ccc(NC(=O)Cc4ccccc4)cc3CC(=O)N([C@H](C)CO)C[C@H]2C)cc1	2	/	336*	/	0	-2
O=C(CN1CCCCC1)NC(=O)NC1CCCC1	10	3	/	-2	43*	/

Bioassay records (PubChem)
